Measured values as given in ChEMBL document CHEMBL1150393, “Evaluation of radiolabeled (hetero)aromatic analogues of N-(2-diethylaminoethyl)-4-iodobenzamide for imaging and targeted radionuclide therapy of melanoma” (J Med Chem, 2008).

Columns and labels:
[1] = Partition coefficient, log P in phosphate buffer solution at pH 7.4; format: physicochemical
Procedure, shortened: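 Shake-flask partition: 50 µM [¹²⁵I]-labelled compound in phosphate buffer pH 7.4 was mixed with 2 mL n-octanol. Each phase was γ-counted, P was taken as the octanol/buffer activity ratio, and log P was reported.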

[2] = Drug excretion in mouse B16-F0 cells bearing C57BL/6 mouse urine at 0.74 to 0.92 MBq, iv after 72 hrs; format: ADME, organism-based; conditions: in vivo
Procedure, shortened: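 Urine was collected from two B16-F0 tumour-bearing C57BL6 mice for up to 72 h after iv tail-vein injection of the [¹²⁵I]-labelled compound (0.1 µmol). Samples were counted to give cumulative urinary excretion as %ID.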

[3] = Biodistribution in tumor of C57BL/6 mouse bearing mouse B16-F0 cells at 0.74 to 0.92 MBq, iv after 1 hr; format: ADME, organism-based, Neoplasm; conditions: in vivo
Procedure, shortened: (§1)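 [¹²⁵I]-labelled compound given iv by tail vein (0.1 µmol per mouse) to male C57BL6 mice bearing s.c. B16-F0 flank tumours (5 × 10⁵ cells in PBS). Two mice per time point were killed by CO₂, frozen in liquid nitrogen and cut into 40 µm cryosections, eight slices per mouse. Slice radioactivity was read on a multiwire proportional counter, converted to kBq/g and reported as %ID/g.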

[4] = Biodistribution in tumor of C57BL/6 mouse bearing mouse B16-F0 cells at 0.74 to 0.92 MBq, iv after 6 hrs; format: ADME, organism-based, Neoplasm; conditions: in vivo; procedure, shortened: as §1
[5] = Biodistribution in tumor of C57BL/6 mouse bearing mouse B16-F0 cells at 0.74 to 0.92 MBq, iv after 24 hrs; format: ADME, organism-based, Neoplasm; conditions: in vivo; procedure, shortened: as §1
[6] = Ratio of drug level in tumor to liver of C57BL/6 mouse bearing mouse B16-F0 cells at 0.74 to 0.92 MBq, iv after 1 hr; format: ADME, organism-based; conditions: in vivo
Procedure, shortened: (§2)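 Tumour and organ radioactive concentrations came from whole-body cryosection counting (40 µm slices, eight per mouse, two mice per time) after tail-vein injection of the [¹²⁵I]-labelled compound (0.1 µmol) into male C57BL6 mice bearing s.c. B16-F0 melanoma. Each value is the ratio of the tumour concentration to the organ concentration.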

[7] = Ratio of drug level in tumor to liver of C57BL/6 mouse bearing mouse B16-F0 cells at 0.74 to 0.92 MBq, iv after 3 hrs; format: ADME, organism-based; conditions: in vivo; procedure, shortened: as §2
[8] = Ratio of drug level in tumor to lung of C57BL/6 mouse bearing mouse B16-F0 cells at 0.74 to 0.92 MBq, iv after 3 hrs; format: ADME, organism-based; conditions: in vivo; procedure, shortened: as §2
[9] = Ratio of drug level in tumor to lung of C57BL/6 mouse bearing mouse B16-F0 cells at 0.74 to 0.92 MBq, iv after 6 hrs; format: ADME, organism-based; conditions: in vivo; procedure, shortened: as §2
[10] = Ratio of drug level in tumor to brain of C57BL/6 mouse bearing mouse B16-F0 cells at 0.74 to 0.92 MBq, iv after 1 hr; format: ADME, organism-based; conditions: in vivo; procedure, shortened: as §2
[11] = Biodistribution in Stomach content of C57BL/6 mouse bearing mouse B16-F0 cells at 0.74 to 0.92 MBq, iv after 3 hrs; format: ADME, organism-based; conditions: in vivo
Procedure, shortened: (§3)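 Male C57BL6 mice with s.c. left-flank B16-F0 melanoma (5 × 10⁵ cells in PBS). Two mice per time point frozen in liquid nitrogen after CO₂ sacrifice. Eight 40 µm whole-body cryosections per mouse read by multiwire proportional counter. cpm/mm² converted to kBq/g and expressed as %ID/g.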

[12] = Biodistribution in Stomach content of C57BL/6 mouse bearing mouse B16-F0 cells at 0.74 to 0.92 MBq, iv after 6 hrs; format: ADME, organism-based; conditions: in vivo; procedure, shortened: as §3
[13] = Biodistribution in Stomach content of C57BL/6 mouse bearing mouse B16-F0 cells at 0.74 to 0.92 MBq, iv after 24 hrs; format: ADME, organism-based; conditions: in vivo; procedure, shortened: as §3
[14] = system: Liver; assay: Biodistribution in liver of C57BL/6 mouse bearing mouse B16-F0 cells at 0.74 to 0.92 MBq, iv after 1 hr; format: ADME, organism-based; conditions: in vivo; procedure, shortened: as §3
[15] = system: Liver; assay: Biodistribution in liver of C57BL/6 mouse bearing mouse B16-F0 cells at 0.74 to 0.92 MBq, iv after 6 hrs; format: ADME, organism-based; conditions: in vivo; procedure, shortened: as §3
[16] = system: Muscle tissue; assay: Biodistribution in muscle of C57BL/6 mouse bearing mouse B16-F0 cells at 0.74 to 0.92 MBq, iv after 6 hrs; format: ADME, organism-based; conditions: in vivo; procedure, shortened: as §3
[17] = system: Pancreas; assay: Biodistribution in pancreas of C57BL/6 mouse bearing mouse B16-F0 cells at 0.74 to 0.92 MBq, iv after 1 hr; format: ADME, organism-based; conditions: in vivo; procedure, shortened: as §3
[18] = system: Lung; assay: Biodistribution in lung of C57BL/6 mouse bearing mouse B16-F0 cells at 0.74 to 0.92 MBq, iv after 1 hr; format: ADME, organism-based; conditions: in vivo; procedure, shortened: as §3
[19] = system: Lung; assay: Biodistribution in lung of C57BL/6 mouse bearing mouse B16-F0 cells at 0.74 to 0.92 MBq, iv after 3 hrs; format: ADME, organism-based; conditions: in vivo; procedure, shortened: as §3
[20] = system: Lung; assay: Biodistribution in lung of C57BL/6 mouse bearing mouse B16-F0 cells at 0.74 to 0.92 MBq, iv after 6 hrs; format: ADME, organism-based; conditions: in vivo; procedure, shortened: as §3
[21] = system: Spleen; assay: Biodistribution in spleen of C57BL/6 mouse bearing mouse B16-F0 cells at 0.74 to 0.92 MBq, iv after 1 hr; format: ADME, organism-based; conditions: in vivo; procedure, shortened: as §1
[22] = system: Spleen; assay: Biodistribution in spleen of C57BL/6 mouse bearing mouse B16-F0 cells at 0.74 to 0.92 MBq, iv after 6 hrs; format: ADME, organism-based; conditions: in vivo; procedure, shortened: as §1
[23] = system: Kidney; assay: Biodistribution in kidney of C57BL/6 mouse bearing mouse B16-F0 cells at 0.74 to 0.92 MBq, iv after 1 hr; format: ADME, organism-based; conditions: in vivo; procedure, shortened: as §3
[24] = system: Kidney; assay: Biodistribution in kidney of C57BL/6 mouse bearing mouse B16-F0 cells at 0.74 to 0.92 MBq, iv after 3 hrs; format: ADME, organism-based; conditions: in vivo; procedure, shortened: as §3
[25] = system: Blood; assay: Biodistribution in blood of C57BL/6 mouse bearing mouse B16-F0 cells at 0.74 to 0.92 MBq, iv after 1 hr; format: ADME, organism-based; conditions: in vivo; procedure, shortened: as §3
[26] = system: Blood; assay: Biodistribution in blood of C57BL/6 mouse bearing mouse B16-F0 cells at 0.74 to 0.92 MBq, iv after 3 hrs; format: ADME, organism-based; conditions: in vivo; procedure, shortened: as §3
[27] = system: Blood; assay: Biodistribution in blood of C57BL/6 mouse bearing mouse B16-F0 cells at 0.74 to 0.92 MBq, iv after 6 hrs; format: ADME, organism-based; conditions: in vivo; procedure, shortened: as §3
[28] = system: Thyroid gland; assay: Biodistribution in thyroid of C57BL/6 mouse bearing mouse B16-F0 cells at 0.74 to 0.92 MBq, iv after 3 hrs; format: ADME, organism-based; conditions: in vivo; procedure, shortened: as §1
[29] = system: Thyroid gland; assay: Biodistribution in thyroid of C57BL/6 mouse bearing mouse B16-F0 cells at 0.74 to 0.92 MBq, iv after 6 hrs; format: ADME, organism-based; conditions: in vivo; procedure, shortened: as §1
[30] = Biodistribution in uvea of C57BL/6 mouse bearing mouse B16-F0 cells at 0.74 to 0.92 MBq, iv after 1 hr; format: ADME, organism-based, Uveal tract; conditions: in vivo; procedure, shortened: as §1
[31] = Biodistribution in uvea of C57BL/6 mouse bearing mouse B16-F0 cells at 0.74 to 0.92 MBq, iv after 3 hrs; format: ADME, organism-based, Uveal tract; conditions: in vivo; procedure, shortened: as §1
[32] = Biodistribution in uvea of C57BL/6 mouse bearing mouse B16-F0 cells at 0.74 to 0.92 MBq, iv after 6 hrs; format: ADME, organism-based, Uveal tract; conditions: in vivo; procedure, shortened: as §1
[33] = Biodistribution in uvea of C57BL/6 mouse bearing mouse B16-F0 cells at 0.74 to 0.92 MBq, iv after 24 hrs; format: ADME, organism-based, Uveal tract; conditions: in vivo; procedure, shortened: as §1
[34] = system: Brain; assay: Biodistribution in brain of C57BL/6 mouse bearing mouse B16-F0 cells at 0.74 to 0.92 MBq, iv after 3 hrs; format: ADME, organism-based; conditions: in vivo; procedure, shortened: as §3

| SMILES | logD [1] | Activity [2] [%] | Drug uptake [3] [% ID/g] | Drug uptake [4] [% ID/g] | Drug uptake [5] [% ID/g] | Ratio [6] | Ratio [7] | Ratio [8] | Ratio [9] | Ratio [10] | Drug uptake [11] [% ID/g] | Drug uptake [12] [% ID/g] | Drug uptake [13] [% ID/g] | Drug uptake [14] [% ID/g] | Drug uptake [15] [% ID/g] | Drug uptake [16] [% ID/g] | Drug uptake [17] [% ID/g] | Drug uptake [18] [% ID/g] | Drug uptake [19] [% ID/g] | Drug uptake [20] [% ID/g] | other results |
| --- | --- | --- | --- | --- | --- | --- | --- | --- | --- | --- | --- | --- | --- | --- | --- | --- | --- | --- | --- | --- | --- |
| CCN(CC)CCNC(=O)c1c[nH]c2ccc([125I])cc2c1=O.Cl.Cl | 1.3 | 23.8 | 4.7 | 5.8 | 2.7 | 0.91 | 2.2 | 4.6 | 38.73 | 67 | 9.93 | 22.27 | 0.13 | 5.16 | 0.32 | 0.01 | 5.74 | 2.06 | 0.88 | 0.15 | Drug uptake [21]: 1.24 % ID/g; Drug uptake [22]: 0.26 % ID/g; Drug uptake [23]: 2.8 % ID/g; Drug uptake [24]: 0.8 % ID/g; Drug uptake [25]: 0.42 % ID/g; Drug uptake [26]: 0.23 % ID/g; Drug uptake [27]: 0.17 % ID/g; Drug uptake [28]: 4.33 % ID/g; Drug uptake [29]: 8.55 % ID/g; Drug uptake [30]: 5.12 % ID/g; Drug uptake [31]: 5.66 % ID/g; Drug uptake [32]: 5.18 % ID/g; Drug uptake [33]: 3.5 % ID/g |
| CCN(CC)CCNC(=O)c1ccc2cc([125I])ccc2c1.Cl | 1.33 | 43.7 | 13 | 9 | 7 | 1.37 | 2.4 | 2.57 | 4.22 | 2.97 | 24.69 | 10.79 | 3.1 | 9.46 | 2.73 | 0.38 | 10.18 | 11.82 | 4.43 | 2.12 | Drug uptake [34]: 0.78 % ID/g; Drug uptake [21]: 9.7 % ID/g; Drug uptake [22]: 8.05 % ID/g; Drug uptake [23]: 13.3 % ID/g; Drug uptake [24]: 5.65 % ID/g; Drug uptake [25]: 2.97 % ID/g; Drug uptake [26]: 1.77 % ID/g; Drug uptake [27]: 1.74 % ID/g; Drug uptake [30]: 13.21 % ID/g; Drug uptake [31]: 13.9 % ID/g; Drug uptake [32]: 12.76 % ID/g; Drug uptake [33]: 12.28 % ID/g |
